IC50 and MIC data for four compounds are collected here from ChEMBL document CHEMBL1126736, “Synthesis and antiherpes virus activity of 1,5-anhydrohexitol nucleosides” (J Med Chem, 1993).

≈ marks a conversion by molar mass, not a printed value.

For one assay, the system named is CCRF-CEM. Description: Inhibitory concentration required to reduce the growth of human CEM cells by 50%. The assay is classed as functional, cell-based. Put shortly:
(§1)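 Cytostatic assay. The value is the concentration that reduces the growth (viability) of the cells by 50%.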

The subject of assay [1] is Cytomegalovirus. Description: Inhibitory concentration against CMV strain AD169 in human embryonic lung (HEL) cell culture. In kind it is functional. The settings on record: Human betaherpesvirus 5. The gist of the method:
(§2)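 Plaque-reduction assay in human embryonic lung (HEL) cells grown in 96-well trays. The value is the concentration that reduces virus plaque formation by 50%. Single representative experiment.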

Assay [2] deals with Cytomegalovirus. Description: Inhibitory concentration against CMV strain Davis in human embryonic lung (HEL) cell culture. The assay is classed as functional. The settings on record: Human betaherpesvirus 5. Put shortly: as §2
For another assay, the system named is FM3A. Description: Inhibitory concentration required to reduce the growth of murine FM3A cells by 50%. As to conditions: Mus musculus. In kind it is functional, cell-based. Put shortly:
as §1

Assay [3] deals with Human alphaherpesvirus 1. Put plainly: Inhibitory concentration against HSV type 1 strain F in human embryonic skin muscle (ESM) fibroblast cell culture. In kind it is functional. Put shortly:
(§3)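 Assay in human embryonic skin-muscle (ESM) cells grown in 96-well trays. The value is the concentration that reduces virus-induced cytopathicity by 50%. Single representative experiment.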

Assay [4] relates to Human alphaherpesvirus 1. Put plainly: Inhibitory concentration against HSV type 1 strain KOS in human embryonic skin muscle (ESM) fibroblast cell culture. In kind it is functional.
Assay [5] deals with Human alphaherpesvirus 1. Description: Inhibitory concentration against HSV type 1 strain Mc Intyre in human embryonic skin muscle (ESM) fibroblast cell culture. The assay is classed as functional. Put shortly:
as §3

Assay [6] concerns Human alphaherpesvirus 2. Description: Inhibitory concentration against HSV type 2 strain 196 in human embryonic skin muscle (ESM) fibroblast cell culture. In kind it is functional. Put shortly:
as §3

The subject of assay [7] is Human alphaherpesvirus 2. Description: Inhibitory concentration against HSV type 2 strain G in human embryonic skin muscle (ESM) fibroblast cell culture. The assay is classed as functional. The gist of the method: as §3
Assay [8] has as its system Human alphaherpesvirus 2. Put plainly: Inhibitory concentration against HSV type 2 strain Lyons in human embryonic skin muscle (ESM) fibroblast cell culture. In kind it is functional. The gist of the method: as §3
Another assay has as its system HEL. Description: Inhibitory concentration required to inhibit cell growth by 50% in human embryonic lung (HEL) cell culture. The assay is classed as functional. Put shortly: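 Uninfected HEL cells grown in 96-well trays. The value is the concentration that reduces cell growth by 50%. Single representative experiment.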
A further assay concerns L1210. Description: Inhibitory concentration required to reduce the growth of murine L1210 cells by 50%. The assay is classed as functional, cell-based. As to conditions: Mus musculus. Put shortly: as §1
The test system of another assay is MT4. Put plainly: Inhibitory concentration required to reduce the growth of human MT-4 cells by 50%. In kind it is functional, cell-based. Put shortly: as §1
A further assay has as its system MOLT-4. Put plainly: Inhibitory concentration required to reduce the growth of human MOLT-4 cells by 50%. In kind it is functional, cell-based. The gist of the method:
as §1

The test system of assay [9] is Human alphaherpesvirus 1. Put plainly: Inhibitory concentration against TK-HSV type 1 strain B2006 in human embryonic skin muscle (ESM) fibroblast cell culture. In kind it is functional. The gist of the method: as §3
The test system of assay [10] is Human alphaherpesvirus 3. Put plainly: Inhibitory concentration against TK-VZV strain YS-R in human embryonic lung (HEL) cell culture. The assay is classed as functional.
For assay [11], the system named is Vesicular stomatitis virus. Description: Inhibitory concentration against VSV in human embryonic skin muscle (ESM) fibroblast cell culture. The assay is classed as functional.
The next assay relates to Vaccinia virus. Put plainly: Inhibitory concentration against VV in human embryonic skin muscle (ESM) fibroblast cell culture. In kind it is functional. The settings on record: Orthopoxvirus vaccinia.
The test system of assay [12] is Human alphaherpesvirus 3. Put plainly: Inhibitory concentration against VZV strain YS in human embryonic lung (HEL) cell culture. The assay is classed as functional.
For assay [13], the system named is Human immunodeficiency virus 1. Put plainly: Inhibitory concentration required to achieve 50% protection of MT-4 cells against cytopathicity of […]. The assay is classed as functional, organism-based. The settings on record: Human immunodeficiency virus 1, MT4. The gist of the method:
(§4)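 MT-4 cells infected with HIV-1 (strain III_B) or HIV-2 (strain ROD). The value is the concentration that protects the cells from virus cytopathicity by 50%.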
In general terms: Cytopathic effects are the visible damage that an infection or toxin causes in cultured cells.

Assay [14] relates to Human alphaherpesvirus 3. Description: Inhibitory concentration against VZV strain OKA in human embryonic lung (HEL) cell culture. In kind it is functional.
In the next assay the test system is ESM. Description: Inhibitory concentration required for morphologic alteration in normal cell in human embryonic skin muscle (ESM) fibroblast cell culture. In kind it is functional. The gist of the method:
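Uninfected ESM cells in 96-well trays, examined under the microscope. The value is the minimal concentration that causes a detectable change in normal cell morphology. Tested up to 400 μg/mL. Single representative experiment.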

The subject of assay [15] is Human alphaherpesvirus 3. Description: Inhibitory concentration against TK-VZV strain 07-1 in human embryonic lung (HEL) cell culture. In kind it is functional.
Assay [16] has as its system Human immunodeficiency virus 2. Put plainly: Inhibitory concentration required to achieve 50% protection of MT-4 cells against cytopathicity of […]. The assay is classed as functional, organism-based. As to conditions: Human immunodeficiency virus 2, MT4. The gist of the method:
as §4

As usually defined, the IC50 is the concentration that inhibits the measured activity by half. In the case of `Nc1ccn(C2COC(CO)C(O)C2)c(=O)n1` (configuration not stated), the IC50 was 1.4 mg/L (≈ 5.8 µM) in the assay on CCRF-CEM; 28 mg/L (≈ 116 µM) in the assay with FM3A; 29 mg/L (≈ 120 µM) in the assay on L1210; 1.1 mg/L (≈ 4.56 µM) in the assay on MT4; 0.87 mg/L (≈ 3.61 µM) in the assay on MOLT-4; above 0.8 mg/L in assay [13]. The IC50 in assay [16] is above 0.8 mg/L. Also, the MIC in the assay with Cytomegalovirus [1] stood at 0.64 mg/L (≈ 2.65 µM); against Cytomegalovirus [2] it was 0.75 mg/L (≈ 3.11 µM); with Human alphaherpesvirus 1 [3] it was 1 mg/L (≈ 4.15 µM); against Human alphaherpesvirus 1 [4], 0.7 mg/L (≈ 2.9 µM); against Human alphaherpesvirus 1 [5], 2 mg/L (≈ 8.29 µM); in the assay with Human alphaherpesvirus 2 [6] it was 0.02 mg/L (≈ 0.0829 µM). In addition, the MIC in the assay with Human alphaherpesvirus 2 [7] was 0.04 mg/L (≈ 0.166 µM); against Human alphaherpesvirus 2 [8], 0.02 mg/L (≈ 0.0829 µM); in the assay on HEL, 2 mg/L (≈ 8.29 µM); with Human alphaherpesvirus 1 [9], 4 mg/L (≈ 16.6 µM); in the assay with Human alphaherpesvirus 3 [10], 0.64 mg/L (≈ 2.65 µM); in assay [11], above 400 mg/L. Also, the MIC against Vaccinia virus was 2 mg/L (≈ 8.29 µM); against Human alphaherpesvirus 3 [12], 0.27 mg/L (≈ 1.12 µM); against Human alphaherpesvirus 3 [14], 0.04 mg/L (≈ 0.166 µM); against ESM it was above 400 mg/L; against Human alphaherpesvirus 3 [15], 0.75 mg/L (≈ 3.11 µM).

On to `O=c1[nH]c(=O)n(C2COC(CO)C(O)C2)cc1I` (configuration not stated), for which the IC50 (in the assay on CCRF-CEM; with FM3A; in the assay on L1210; in the assay with MT4; in the assay with MOLT-4; in [13]) was above 100 mg/L throughout. In assay [16], the IC50 is above 100 mg/L. Besides, the MIC was above 10 mg/L in the assay with Cytomegalovirus [1]; above 10 mg/L in the assay with Cytomegalovirus [2]; 0.07 mg/L (≈ 0.19 µM) against Human alphaherpesvirus 1 [3]; 0.07 mg/L (≈ 0.19 µM) in the assay with Human alphaherpesvirus 1 [4]; 0.07 mg/L (≈ 0.19 µM) against Human alphaherpesvirus 1 [5]; 0.07 mg/L (≈ 0.19 µM) against Human alphaherpesvirus 2 [6]. Also, the MIC is 0.07 mg/L (≈ 0.19 µM) against Human alphaherpesvirus 2 [7]; 0.07 mg/L (≈ 0.19 µM) in the assay on Human alphaherpesvirus 2 [8]; above 50 mg/L in the assay on HEL; above 200 mg/L with Human alphaherpesvirus 1 [9]; above 100 mg/L against Human alphaherpesvirus 3 [10]; above 200 mg/L in assay [11]. In addition, the MIC against Vaccinia virus was above 200 mg/L; in the assay with Human alphaherpesvirus 3 [12], above 100 mg/L; in the assay on Human alphaherpesvirus 3 [14] it was above 100 mg/L; in the assay with ESM, above 400 mg/L; against Human alphaherpesvirus 3 [15], above 100 mg/L.

Consider `O=c1[nH]c(=O)n([C@H]2C[C@H](O)[C@@H](CO)O2)cc1I` [IDOXURIDINE], for which the MIC in the assay with Human alphaherpesvirus 1 [3] was 0.2 mg/L (≈ 0.565 µM); against Human alphaherpesvirus 1 [4], 0.2 mg/L (≈ 0.565 µM); against Human alphaherpesvirus 1 [5], 1 mg/L (≈ 2.82 µM); with Human alphaherpesvirus 2 [6], 0.2 mg/L (≈ 0.565 µM); in the assay on Human alphaherpesvirus 2 [7], 0.2 mg/L (≈ 0.565 µM); against Human alphaherpesvirus 2 [8], 0.2 mg/L (≈ 0.565 µM). The MIC is above 50 mg/L in the assay with HEL; 70 mg/L (≈ 198 µM) with Human alphaherpesvirus 1 [9]; 4 mg/L (≈ 11.3 µM) against Human alphaherpesvirus 3 [10]; above 400 mg/L in [11]; 0.7 mg/L (≈ 1.98 µM) in the assay with Vaccinia virus; 0.4 mg/L (≈ 1.13 µM) against Human alphaherpesvirus 3 [12]. Besides, the MIC against Human alphaherpesvirus 3 [14] was 0.17 mg/L (≈ 0.48 µM); in the assay on ESM it was above 400 mg/L; against Human alphaherpesvirus 3 [15] it was 4 mg/L (≈ 11.3 µM).

With `Nc1nc(O)c2ncn([C@@H]3CO[C@H](CO)[C@@H](O)C3)c2n1`, the IC50 in the assay on CCRF-CEM is 21 mg/L (≈ 74.7 µM); in the assay on FM3A it was 12.3 mg/L (≈ 43.7 µM); in the assay on L1210, 5.4 mg/L (≈ 19.2 µM); in the assay with MT4 it was 21 mg/L (≈ 74.7 µM); in the assay on MOLT-4 it was 14 mg/L (≈ 49.8 µM); in assay [13], above 4 mg/L. Moreover, in [16], the IC50 is above 4 mg/L. Further, the MIC with Cytomegalovirus [1] came to 1.5 mg/L (≈ 5.33 µM); in the assay with Cytomegalovirus [2], 1.2 mg/L (≈ 4.27 µM); against Human alphaherpesvirus 1 [3], 0.2 mg/L (≈ 0.711 µM); in the assay on Human alphaherpesvirus 1 [4], 0.2 mg/L (≈ 0.711 µM); with Human alphaherpesvirus 1 [5], 0.7 mg/L (≈ 2.49 µM); against Human alphaherpesvirus 2 [6] it was 0.02 mg/L (≈ 0.0711 µM). The MIC was 0.1 mg/L (≈ 0.356 µM) against Human alphaherpesvirus 2 [7]; 0.01 mg/L (≈ 0.0356 µM) against Human alphaherpesvirus 2 [8]; 20 mg/L (≈ 71.1 µM) against HEL; 20 mg/L (≈ 71.1 µM) in the assay on Human alphaherpesvirus 1 [9]; 2.8 mg/L (≈ 9.95 µM) in the assay on Human alphaherpesvirus 3 [10]; above 2 mg/L in [11]. In addition, the MIC in the assay on Vaccinia virus is 7 mg/L (≈ 24.9 µM); with Human alphaherpesvirus 3 [12], 0.1 mg/L (≈ 0.356 µM); against Human alphaherpesvirus 3 [14] it was 0.9 mg/L (≈ 3.2 µM); against ESM it was above 400 mg/L; against Human alphaherpesvirus 3 [15], 4 mg/L (≈ 14.2 µM).
